Results from different studies.
Cell line: PC-3
Read-out: cell growth or viability

Compound	technique	time	notes	IC50
CC(=NNC(=O)c1cc(-c2ccccc2)n(-c2ccc(S(N)(=O)=O)cc2)n1)c1ccc(C)cc1	fluorescence	48 h		19.2 µM
CC(C)Cc1ccc([C@H](C)C(=O)O)cc1	SRB	72 h		553 µM
COc1cc(C(=O)c2nc(-c3cccc4[nH]nnc34)c[nH]2)cc(OC)c1OC	MTS	72 h		0.0203 µM
NS(=O)(=O)c1ccc(-n2nc(-c3nnc(S)o3)cc2-c2ccccc2)cc1	fluorescence	48 h		51.2 µM
COc1cc(C(=O)c2nc(-c3cccc4c3CC(=O)N4)c[nH]2)cc(OC)c1OC	MTS	72 h		0.0186 µM
CN(C)c1cccc2c(S(=O)(=O)NCCCCN=C=S)cccc12	MTT	24 h		16.8 µM
O[C@@H]1[C@@H](O)[C@H](Nc2cc3cccnc3c3ncccc23)OC[C@H]1O	MTT	48 h	dark	3.9 µM
COc1cc(C(=O)c2nc(-c3cccc4[nH]ccc34)c[nH]2)cc2c1OCO2	MTS	72 h		0.005 µM
O=P1(C2CCCCC2)CCCCC1	MTT	72 h		64.5 µM
COc1cc(C(=O)c2nc(-c3ccncc3)c[nH]2)cc(OC)c1OC	MTS	72 h		> 1 µM
NS(=O)(=O)c1ccc(-n2nc(C(=O)NN=Cc3ccccc3O)cc2-c2ccccc2)cc1	fluorescence	48 h		18 µM
COc1cc(C(=O)c2nc(-c3ccsc3)c[nH]2)cc(OC)c1OC	MTS	72 h		0.0873 µM
O=P1(c2ccccc2)CCCCC1	MTT	72 h		> 100 µM
NS(=O)(=O)c1ccc(-n2nc(C(=O)NN3C(=O)CCC3=O)cc2-c2ccccc2)cc1	fluorescence	48 h		36.2 µM
COc1cc(C(=O)c2nc(-c3cccc4cc[nH]c34)c[nH]2)cc(OC)c1OC	MTS	72 h		0.0316 µM
COc1cc(C=NNC(=O)c2cc(-c3ccccc3)n(-c3ccc(S(N)(=O)=O)cc3)n2)cc(OC)c1OC	fluorescence	48 h		33.4 µM
COc1cccc2c1C(=O)c1c(O)c3c(c(O)c1C2=O)C[C@@](O)(C(=O)CO)C[C@@H]3O[C@H]1C[C@H](N)[C@H](O)[C@H](C)O1	MTT	72 h		0.3 µM
NS(=O)(=O)c1ccc(-n2nc(-c3nnc(CCl)o3)cc2-c2ccccc2)cc1	fluorescence	48 h		36.2 µM
COc1cccc2c1C(=O)c1c(O)c3c(c(O)c1C2=O)C[C@@](O)(C(=O)CO)C[C@@H]3O[C@H]1C[C@H](N)[C@H](O)[C@H](C)O1	MTT			4.81 µg/mL
